Source: article PMC4065287 (Diabetes Therapy, 2014)
“And” between values parts separate entries of the source, which are not always exact repeats. Equal entries are not always repeated. “Also recorded” adds a separate entry of the source. Where two headings read alike, the source gives them in different places.

Experiments:
[1] = test system: CD-1 mice; details: 2-year study; cited from earlier work
[2] = test system: SGLT2; details: cited from earlier work
[3] = test system: SD rats; details: cited from earlier work
[4] = test system: Chinese hamster ovary (CHO) cells
[5] = test system: primary hepatocyte cultures; details: single oral dose up to 700 mg/kg
[6] = test system: EJ-1 tumor xenografts; assay: In vivo mouse xenograft study, EJ-1; design: species or system athymic nude mice
[7] = test system: peripheral blood lymphocytes; details: up to 200 mg/kg per day for 1 month
[8] = in vivo; details: both, Sprague-Dawley, rat, plasma, po, 200 mg/kg per day
[9] = test system: CD-1 mice; details: for carcinogenicity: oral gavage up to 24 months
[10] = human plasma after 10 mg MRHD of dapagliflozin; cited from earlier work
[11] = test system: Escherichia coli strain WP2 uvrA; details: maximum concentrations (≤5,000 μg/plate) with or without metabolic activation
[12] = chronic toxicology studies; cited from earlier work
[13] = test system: Harlan SD rats
[14] = test system: more than 330 receptors, enzymes, ion channels, and transporters; details: cited from earlier work
[15] = test system: Beagle dogs
[16] = Urinary exposure extrapolations from bridging studies; type: in vivo; details: mice, rats, and dogs
[17] = test system: Salmonella typhimurium stains TA98, TA100, TA1535, and TA1537; details: maximum concentrations (≤5,000 μg/plate) with or without metabolic activation
[18] = test system: human bladder transitional cell carcinoma (TCC) cell lines (T24, TCCSUP, UM-UC-3, J82, SW780, and EJ-1); assay: In vitro cell proliferation of bladder TCC cell lines with test compounds; type: cell-based; details: 0.2, 2, 20 μg/mL, serum-free medium, 72 h
Outline: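 Low-passage TCC lines (<6 months from thaw) were seeded at 20,000 or 40,000 cells/well in RPMI 1640 + 10% FBS. After 24 h adherence and 24 h serum-free, cells got medium-only vehicle or test compound (0.2, 2, 20 μg/mL) serum-free for 72 h. Controls were a return to 10% FBS and continuous serum. Percent confluence was imaged every 2 h to build growth curves.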

[19] = 2-year rodent carcinogenicity studies
[20] = cited from earlier work
[21] = test system: bone marrow polychromatic erythrocytes
[22] = human subjects, 10 mg dose; cited from earlier work
[23] = test system: hormone receptors; details: cited from earlier work
[24] = test system: liver, skeletal muscle, kidney, and adipose tissues; details: male ZDF rats vs vehicle
[25] = cited from earlier work; remark: listed apart in the source
[26] = test system: TCC cell lines (T24, TCCSUP, UM-UC-3, J82, and SW780); assay: In vitro cell proliferation of bladder TCC cell lines with increasing glucose; type: cell-based, human
Outline: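 Five TCC lines seeded at 40,000 or 80,000 cells/well in RPMI 1640 with 10% FBS, glucose set to 11 (control), 25, 35 or 50 mM. Cells were incubated 145 h in the incubator with live-cell imaging. Percent confluence was read every 2 h and growth curves were built over 145 h.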

For `Cc1ccc([C@@H]2O[C@H](CO)[C@@H](O)[C@H](O)[C@H]2O)cc1Cc1ccc(-c2ccc(F)cc2)s1` [canagliflozin], the “exposure multiple of clinical exposures” value [1] is given as 14 ×, the “incidence of neoplasms or preneoplastic lesions” value [1] is given as “did not increase the incidence” and the “selectivity for SGLT2 than for SGLT1” value [2] is given as 200 ×. The “exposure multiple with increased incidence of neoplasms of the adrenals” value [3] was at least 12 × and the “exposure multiple with increased incidence of neoplasms of the renal tubules” value [3] was at least 12 ×.
In the case of `CCOc1ccc(Cc2cc([C@@H]3O[C@H](CO)[C@@H](O)[C@H](O)[C@H]3O)ccc2Cl)cc1` [dapagliflozin, (2S,3R,4R,5S,6R)-2-[4-chloro-3-(4-ethoxybenzyl)phenyl]-6-(hydroxymethyl)tetrahydro-2H-pyran-3,4,5-triol], the “level that produced cytogenetic alterations in vitro” value [4] was 100 µg/mL, the chromosomal aberration induction ([4]; absence of S9 stimulation) was “negative” and the “clastogenic concentrations relative to total C max in humans with MRHD 10 mg” value ([4]; with metabolic stimulation) was at least 735 times. For the same compound, the “unscheduled DNA synthesis” value [5] was “did not induce an increase”, the “body weight of treated animals” value ([6]; EJ-1 and UM-UC-3 xenograft mice) was “no effect” and the “exposure multiple of human clinical exposures” value ([6]; EJ-1 and UM-UC-3 xenograft mice, parent) was “up to 75 ×”. The “growth of tumor xenografts” value ([6]; mouse, in vivo) was “no effect; also recorded: similar”, the “AUC multiple of MRHD” value [7] was ≤ 2,602 × MRHD and the “C max multiple of MRHD” value [7] was at most 544 × MRHD. The “clastogenicity in peripheral blood lymphocytes” value [7] was “no evidence of clastogenicity”, the Cmax [8] was 63 to 74 µg/mL and the “exposure (AUC) multiple relative to human AUC at 10 mg” value ([9]; females 2 mg/kg per day) was about 11 ×. The “exposure (AUC) multiple relative to human AUC at 10 mg” value ([9]; females 10 mg/kg per day) was about 52 ×, the “exposure (AUC) multiple relative to human AUC at 10 mg” value ([9]; females 20 mg/kg per day) was about 105 × and the carcinogenicity ([9]; females, doses ≤20 mg/kg per day) was “not carcinogenic”. The “incidence of background tumors or time to onset” value ([9]; lymphoreticular, uterus and cervix, lung, liver neoplasms) was “did not increase the incidence”, the “urinary bladder hyperplasia versus control” value ([9]; male mice) was “did not increase urinary bladder hyperplasia” and the “exposure (AUC) multiple relative to human AUC at 10 mg” value ([9]; males 5 mg/kg per day) was “approximately 4 ×”. For the same compound, the “exposure (AUC) multiple relative to human AUC at 10 mg” value ([9]; males 15 mg/kg per day) was about 14 ×, the “exposure (AUC) multiple relative to human AUC at 10 mg” value ([9]; males 40 mg/kg per day) was about 72 × and the carcinogenicity ([9]; males, doses ≤40 mg/kg per day) was “not carcinogenic”. For the same compound, the “selectivity for SGLT2 than for SGLT1” value [2] was 1,200 ×, the “maximum observed plasma concentration (C max)” value [10] was 0.136 µg/mL and the bacterial reverse-mutation assay [11] was “negative”. For the same compound, the “levels of urinary glucose” value [12] was 400 to 500 mM, the carcinogenicity ([13]; doses up to 10 mg/kg per day) was “not carcinogenic” and the “exposure (AUC) multiple relative to human AUC at 10 mg” value ([13]; females 0.5 mg/kg per day) was about 9 ×. For the same compound, the “exposure (AUC) multiple relative to human AUC at 10 mg” value ([13]; females 2 mg/kg per day) was about 34 ×, the “microscopic changes in the kidney” value ([13]; males only) was “exacerbation in severity of CPN and increased incidence and severity of minimal to marked atypical hyperplasia of renal cortical tubules” and the “neoplasms affecting the renal tubules, adrenal gland, or testicular Leydig cells” value ([13]; rat, in vivo) was “no dapagliflozin-related neoplasms”. For the same compound, the “tumors or preneoplastic lesions in the urinary bladder” value ([13]; rat, in vivo) was “no indications of any dapagliflozin-related tumors or preneoplastic lesions”, the off-target interactions [14] was “no off-target interactions” and the “proliferative or hyperplastic changes of the urinary bladder” value ([15]; 1 year) was “did not show dapagliflozin-related proliferative or hyperplastic changes”. The “exposure multiple of human clinical exposure” value ([15]; 1 year, supratherapeutic doses) was > 3,300 × and > 3,000 ×, the urinary glucose excretion ([15]; treated dogs (control 5–13 mg per day)) was 8,711–32,200 mg per day and the “extrapolated urinary concentrations relative to humans” value [16] was over 700 ×. For the same compound, the bacterial reverse-mutation assay [17] was “negative”, the “in vitro TCC proliferation” value [18] was “did not affect” and the “levels of urinary glucose” value [19] was about 200 mM. For the same compound, the oral bioavailability [20] was “good”, the volume of distribution [20] was “high” and the “bone marrow micronucleus genotoxicity” value ([21]; 2 weeks, up to 250 mg/kg per day) was “not genotoxic”. The “bone marrow micronucleus genotoxicity” value ([21]; 3 days, up to 700 mg/kg per day) was “not genotoxic”, the “urinary glucose, mean” value [22] was 166 mM and the “binding to hormone receptors” value [23] was “did not bind”. The “probe sets showing significant changes” value [24] was “less than 1%”, the “overall incidence of malignancies and unspecified tumors” value ([25]; July 15, 2011 cutoff (control 1.4%)) was 1.5% and the “urinary bladder tumors, incidence rate” value ([25]; dapagliflozin groups (placebo 0.03)) was 0.15. For the same compound, the “urinary bladder tumors, number of cases” value ([25]; dapagliflozin groups (placebo 1)) was 9 and the “bladder cancer cases, percent of patients” value ([25]; of 5,501 patients, July 15, 2011 cutoff) was 0.16%.
For `OC[C@H]1OC(O)[C@H](O)[C@@H](O)[C@@H]1O` (some centres unmarked) [glucose], the reduction of growth ([26]; J82, 25 mM) was 37%, the growth ([26]; SW780, 25 mM) was “did not substantially alter” and the growth ([26]; T24, 25 mM) was “did not substantially alter”. For the same compound, the reduction of growth ([26]; T24, 35 mM) was 83%, the reduction of growth ([26]; TCCSUP, 25 mM) was 42% and the reduction of growth ([26]; UM-UC-3, 25 mM) was 73%. The growth ([26]; all cell lines at 35 mM and 50 mM, except T24 at 35 mM) was “completely inhibited”.
